Source: publication PMC9547662 (Investigational new drugs, 2018)

Legend:
[1] = tested on: ARE/Nrf2 transcriptional activity; assay: ARE/NRF2 luciferase reporter assay in ARE/HepG2/Luciferase reporter cells; assay type: cell-based; conditions: 24 hours; for IC50: read-out: IC50 in HepG2 ARE/NRF2 reporter assay, 200μM t-BHQ, compounds 20nM to 10μM
Procedure, shortened: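 HepG2 ARE-luciferase reporter cells (7,000/well) cultured 24 h before test compound; t-BHQ added 30 min later; 24 h at […]; one-step luciferase reagent, luminescence read. Screen: 5μM, 200 or 500μM t-BHQ, two independent runs, Z-scores normalized to mean of compound-treated wells. Dose-response: […] serial dilutions 20nM–10μM plus 200μM t-BHQ; 0.5% DMSO control; percent of DMSO control.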

U266 cells [2] = assay: Detection of mitochondrial superoxide; assay type: cell-based, human; conditions: 24 hours
U266 cells [3] = assay: Viability by DAPI staining; assay type: cell-based, human; conditions: 5μM, 24 hours
Procedure, shortened: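 Over 24 hours, U266 cells (RPMI 1640, 10% heat-inactivated FBS, 1% L-glutamine, penicillin-streptomycin; 5% CO2, 37°C) were treated with test compound at 5μM, alone or with 200μM pyocyanin. Vehicle was the negative control and 200μM pyocyanin the positive control. Cells were stained with DAPI, and viability was scored by flow cytometry as percentage DAPI-negative. Mean and SEM are reported.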

MM.1S cells [4] = assay: MTS assay of cell growth in MM.1S cells; assay type: cell-based, human
U266 cells [5] = assay: MTS assay of cell growth in U266 cells; assay type: cell-based, human; conditions: 5μM single agent, 24, 48 and 72 hours
[6] = tested on: NRF2 nuclear translocation; assay: NRF2 nuclear translocation high-content screen in HepG2 cells; assay type: cell-based; conditions: 0.625-10μM compound + 200μM t-BHQ, 2 hours
[7] = tested on: NRF2 nuclear translocation; assay: NRF2 nuclear translocation assay in MM.1S cells; assay type: cell-based, human; conditions: 2 hours, no t-BHQ
Procedure, shortened: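 MM.1S cells (300,000/well) exposed 2 h to test compound, DMSO or 2 mM N-acetyl-L-cysteine; fixed 4% PFA 30 min, permeabilized/blocked (2% BSA, 0.1% Triton X-100) 30 min; stained with Hoechst 33342 (4ug/mL) and NRF2-Alexa Fluor 488 antibody (1:1000); high-content imaging and image analysis; NRF2 inhibition expressed as Z-scores.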

MM.1S cells [8] = assay: Detection of mitochondrial superoxide; assay type: cell-based, human; conditions: 24 hours; for mitochondrial superoxide induction (rank among six drug candidates): 0.6, 1.25, 2.5 and 5μM

| Compound | IC50 [1] [nM] | effect on nuclear translocation of NRF2 (ratio of cytoplasmic to nuclear NRF2) [6] | mitochondrial superoxide induction (rank among six drug candidates) (MM.1S cells [8]) | other results |
| --- | --- | --- | --- | --- |
| vitamin B12 | 620 |  |  |  |
| brusatol |  |  |  | mitochondrial superoxide levels (U266 cells [2]; 5μM): increased superoxide levels; viability (percentage of DAPI-negative viable cells) (U266 cells [3]): decreased viability; cell growth (MM.1S cells [4]; 5μM single agent, 24, 48 and 72 hours): efficiently suppressed growth; cell growth (U266 cells [5]): efficiently suppressed growth |
| N#C/C(=C(/N)Sc1ccc(N)cc1)c1ccccc1C(F)(F)F [SL-327] | 310 | affected nuclear translocation of NRF2 | followed by AZ-628 and SL-327 | effect on nuclear translocation of NRF2 [7]: anticipated inhibitory effect on nuclear translocation of NRF2 |
| O=C1NCCc2[nH]c(-c3ccncc3)cc21 [PHA-767491] | 2410 | affected nuclear translocation of NRF2 | most potent superoxide inducer | cell growth (MM.1S cells [4]; 2.5μM and 5μM, 48 hours): significant inhibition of cell growth |
| C=CCc1cccc(/C=N/NC(=O)CN2CCN(Cc3ccccc3)CC2)c1O [PAC-1] | 2700 |  |  |  |
| Cn1c2cccc(=O)c-2nc2ccccc21 [Pyocyanin, pyocyanin] |  |  |  | mitochondrial superoxide induction (MM.1S cells [8]; serial dilutions 0 to 300μM): efficient and dose-dependent induction of mitochondrial superoxide; mitochondrial superoxide induction (U266 cells [2]; serial dilutions 0 to 300μM): efficient and dose-dependent induction of mitochondrial superoxide |
| Cc1ccc(NC(=O)c2cccc(C(C)(C)C#N)c2)cc1Nc1ccc2ncn(C)c(=O)c2c1 [AZ-628] | 1000 | affected nuclear translocation of NRF2 | followed by AZ-628 | cell growth (MM.1S cells [4]; 2.5μM and 5μM, 48 hours): significant inhibition of cell growth |
| CC(C)(C)c1cc(O)ccc1O [t-BHQ, tert-butylhydroquinone] |  |  |  | induction of NRF2 transcriptional activity ([1]; 200μM or 500μM t-BHQ, HepG2 cells): robust induction of NRF2 transcriptional activity |
| Cc1ccc(C(=O)Cn2c3c(sc2=N)CCCC3)cc1 [Pifithrin-α, pifithrin-α] | 160 |  |  |  |
